The source of these data is ChEMBL document CHEMBL4387722.

The target of series [1] is T1, Tyrosine-protein phosphatase non-receptor type 5 (Homo sapiens, UniProt P54829).
T1 sequence (P54829 whole entry): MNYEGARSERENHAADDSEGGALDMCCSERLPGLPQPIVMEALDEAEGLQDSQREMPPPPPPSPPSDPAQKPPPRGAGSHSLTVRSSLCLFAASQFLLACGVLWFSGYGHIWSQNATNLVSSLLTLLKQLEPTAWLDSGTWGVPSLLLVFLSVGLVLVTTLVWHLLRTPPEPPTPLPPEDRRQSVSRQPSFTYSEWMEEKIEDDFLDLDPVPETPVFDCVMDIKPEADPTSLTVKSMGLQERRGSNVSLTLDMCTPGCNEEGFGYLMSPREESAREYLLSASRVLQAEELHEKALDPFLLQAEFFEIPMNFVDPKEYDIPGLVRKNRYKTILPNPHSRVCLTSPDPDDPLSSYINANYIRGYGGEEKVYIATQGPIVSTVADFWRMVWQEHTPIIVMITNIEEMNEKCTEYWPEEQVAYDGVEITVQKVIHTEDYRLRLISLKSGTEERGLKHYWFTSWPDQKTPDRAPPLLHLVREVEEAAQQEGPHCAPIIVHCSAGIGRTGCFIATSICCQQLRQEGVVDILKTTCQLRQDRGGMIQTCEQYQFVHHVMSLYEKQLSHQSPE
In words: Inhibition of human PTPN5 expressed in Escherichia coli Rosetta 2 (DE3) using pNPP as substrate after 45 mins by spectrophotometric method.

A short description of series [2]: Cytotoxicity against human THLE3 cells assessed as reduction in cell viability after 48 hrs by Alamar blue assay. The series is classed as cell-based. The procedure, abridged:
(§1)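 Alamar Blue viability read-out. Human liver (THLE-3) and kidney (HEK 293) cells incubated with compound for 48 h. Tested in dose-response to derive CC50.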
For orientation: Alamar Blue is a resazurin reagent that responds to reducing activity.

Series [3] deals with Mycobacterium tuberculosis. In words: Antitubercular activity against Mycobacterium tuberculosis H37Rv after 5 days at 200 uM relative to control. The series is classed as functional. To be noted: 120 h. The procedure, abridged:
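M. tuberculosis grown in liquid culture with compound at a fixed 200 μM for 5 days. Growth inhibition expressed as percent of control.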

In another series the target is HSP60/HSP10 (Homo sapiens, UniProt P10809). In words: Inhibition of human HSP60 expressed in Escherichia coli Rosetta 2(DE3)/human HSP10 expressed in Escherichia coli Rosetta 2(DE3) pLysS cells assessed as reduction in HSP60/HSP10-mediated denatured pig heart mitochondrial MDH refolding by measuring MDH enzyme activity using sodium mesoxalate as substrate after 40 to 60 mins by spectrometric analysis.

Series [4] addresses T2, Tyrosine-protein phosphatase non-receptor type 2 (Homo sapiens, UniProt P17706).
T2 sequence (P17706 whole entry): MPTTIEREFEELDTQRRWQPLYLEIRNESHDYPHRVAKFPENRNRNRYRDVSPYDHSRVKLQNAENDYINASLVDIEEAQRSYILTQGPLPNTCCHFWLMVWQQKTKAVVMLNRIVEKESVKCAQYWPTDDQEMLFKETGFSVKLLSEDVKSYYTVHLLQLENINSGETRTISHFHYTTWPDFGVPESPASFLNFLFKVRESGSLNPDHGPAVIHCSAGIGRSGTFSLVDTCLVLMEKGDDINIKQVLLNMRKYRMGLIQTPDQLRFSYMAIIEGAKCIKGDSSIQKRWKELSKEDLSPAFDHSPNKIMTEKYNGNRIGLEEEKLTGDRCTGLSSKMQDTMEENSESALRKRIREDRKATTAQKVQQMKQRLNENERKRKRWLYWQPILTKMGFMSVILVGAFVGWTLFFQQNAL
In words: Inhibition of human PTPN2 expressed in Escherichia coli Rosetta 2 (DE3) using pNPP as substrate after 45 mins by spectrophotometric method.

The nature of series [5]: Cytotoxicity against human HEK293 cells assessed as reduction in cell viability after 48 hrs by Alamar blue assay. The series is classed as cell-based. The procedure, abridged: as §1
Series [6] addresses T3, Tyrosine-protein phosphatase non-receptor type 1 (Homo sapiens, UniProt P18031).
T3 sequence (P18031 whole entry): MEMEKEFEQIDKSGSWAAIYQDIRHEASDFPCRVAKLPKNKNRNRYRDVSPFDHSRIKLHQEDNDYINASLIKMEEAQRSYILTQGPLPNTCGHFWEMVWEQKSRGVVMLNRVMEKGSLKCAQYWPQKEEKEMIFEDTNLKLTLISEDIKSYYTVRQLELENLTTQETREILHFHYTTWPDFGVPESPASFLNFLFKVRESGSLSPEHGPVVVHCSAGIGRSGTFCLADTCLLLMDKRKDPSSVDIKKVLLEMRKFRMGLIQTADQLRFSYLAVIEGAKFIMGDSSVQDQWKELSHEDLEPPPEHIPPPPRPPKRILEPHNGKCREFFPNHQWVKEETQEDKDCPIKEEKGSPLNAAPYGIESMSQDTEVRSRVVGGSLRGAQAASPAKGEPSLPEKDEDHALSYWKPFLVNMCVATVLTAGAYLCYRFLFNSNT
In words: Inhibition of human PTPN1 expressed in Escherichia coli Rosetta 2 (DE3) using pNPP as substrate after 45 mins by spectrophotometric method.

Series [7] has as its target T4, E. coli GroEL/ES (Escherichia coli, UniProt P0A6F5). In words: Inhibition of Escherichia coli GroEL expressed in Escherichia coliDH5alpha/Escherichia coli GroES expressed in Escherichia coli BL21 (DE3) assessed as reduction in GroEL/GroES-mediated denatured pig heart mitochondrial MDH refolding by measuring MDH enzyme activity using sodium mesoxalate as substrate after 20 to 40 mins by spectrometric analysis.

Series [8] deals with T5, Malate dehydrogenase, mitochondrial (Sus scrofa, UniProt P00346).
T5 sequence (P00346 whole entry): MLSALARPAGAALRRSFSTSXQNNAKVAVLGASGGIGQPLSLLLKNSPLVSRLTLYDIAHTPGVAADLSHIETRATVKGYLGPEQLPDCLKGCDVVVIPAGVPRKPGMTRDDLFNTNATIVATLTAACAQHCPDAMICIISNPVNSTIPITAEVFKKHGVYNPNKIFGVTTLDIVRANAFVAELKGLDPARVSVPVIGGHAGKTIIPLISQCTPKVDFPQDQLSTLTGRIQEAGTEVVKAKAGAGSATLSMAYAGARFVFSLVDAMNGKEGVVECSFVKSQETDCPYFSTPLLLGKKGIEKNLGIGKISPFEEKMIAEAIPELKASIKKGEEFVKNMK
In words: Inhibition of refolded pig heart mitochondrial MDH preincubated with Escherichia coli GroEL/GroES for 45 mins using sodium mesoxalate as substrate followed by compound addition and measured after 20 to 30 mins by spectrometric analysis.

Series [9] has as its system Mycobacterium tuberculosis. In words: Antitubercular activity against Mycobacterium tuberculosis H37Rv after 5 days. The series is classed as functional, organism-based. The settings on record: 120 h.
Series [10] addresses T6, Phosphotyrosine protein phosphatase (Mycobacterium tuberculosis, UniProt A0A045ISB3).
T6 sequence (A0A045ISB3 whole entry): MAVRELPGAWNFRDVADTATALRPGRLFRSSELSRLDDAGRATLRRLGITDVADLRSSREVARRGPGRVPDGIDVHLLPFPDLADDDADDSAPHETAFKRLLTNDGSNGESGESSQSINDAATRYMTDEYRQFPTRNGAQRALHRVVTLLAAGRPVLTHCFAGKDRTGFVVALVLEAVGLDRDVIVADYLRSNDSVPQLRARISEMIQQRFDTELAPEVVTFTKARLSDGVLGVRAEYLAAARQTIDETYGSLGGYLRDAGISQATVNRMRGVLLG
Put plainly: Inhibition of Mycobacterium tuberculosis His-tagged PtpB expressed in Escherichia coli Rosetta 2 (DE3) using pNPP as substrate after 30 mins by spectrophotometric method.

A short description of series [11]: Inhibition of refolded rhodanese (unknown origin) preincubated with Escherichia coli GroEL/GroES for 60 mins by measuring rhodanese enzyme activity followed by compound addition by Fe(SCN)3 dye based spectrometric analysis. The arrangement: species or system Homo sapiens.
The target in series [12] is T4, E. coli GroEL/ES. Put plainly: Inhibition of Escherichia coli GroEL expressed in Escherichia coli DH5alpha/Escherichia coli GroES expressed in Escherichia coli BL21 (DE3) assessed as reduction in GroEL/GroES-mediated denatured rhodanese refolding by measuring rhodanese enzyme activity after 45 mins by Fe(SCN)3 dye based spectrometric analysis.

T4 sequence (P0A6F5 whole entry, looked up): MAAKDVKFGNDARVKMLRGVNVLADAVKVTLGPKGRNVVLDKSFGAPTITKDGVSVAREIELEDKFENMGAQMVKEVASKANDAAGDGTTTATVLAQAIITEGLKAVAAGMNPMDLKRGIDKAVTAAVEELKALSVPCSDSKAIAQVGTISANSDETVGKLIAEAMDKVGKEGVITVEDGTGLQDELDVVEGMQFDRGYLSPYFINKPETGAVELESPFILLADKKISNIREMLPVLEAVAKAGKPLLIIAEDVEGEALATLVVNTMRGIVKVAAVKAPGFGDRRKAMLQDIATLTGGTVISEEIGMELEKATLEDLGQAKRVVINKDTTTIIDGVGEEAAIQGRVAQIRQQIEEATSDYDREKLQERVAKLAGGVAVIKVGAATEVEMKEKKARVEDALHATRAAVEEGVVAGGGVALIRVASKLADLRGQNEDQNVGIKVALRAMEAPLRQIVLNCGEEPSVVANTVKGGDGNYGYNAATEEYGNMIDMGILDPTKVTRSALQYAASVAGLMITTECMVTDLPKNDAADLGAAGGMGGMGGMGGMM
HSP60/HSP10, sequence (P10809 whole entry): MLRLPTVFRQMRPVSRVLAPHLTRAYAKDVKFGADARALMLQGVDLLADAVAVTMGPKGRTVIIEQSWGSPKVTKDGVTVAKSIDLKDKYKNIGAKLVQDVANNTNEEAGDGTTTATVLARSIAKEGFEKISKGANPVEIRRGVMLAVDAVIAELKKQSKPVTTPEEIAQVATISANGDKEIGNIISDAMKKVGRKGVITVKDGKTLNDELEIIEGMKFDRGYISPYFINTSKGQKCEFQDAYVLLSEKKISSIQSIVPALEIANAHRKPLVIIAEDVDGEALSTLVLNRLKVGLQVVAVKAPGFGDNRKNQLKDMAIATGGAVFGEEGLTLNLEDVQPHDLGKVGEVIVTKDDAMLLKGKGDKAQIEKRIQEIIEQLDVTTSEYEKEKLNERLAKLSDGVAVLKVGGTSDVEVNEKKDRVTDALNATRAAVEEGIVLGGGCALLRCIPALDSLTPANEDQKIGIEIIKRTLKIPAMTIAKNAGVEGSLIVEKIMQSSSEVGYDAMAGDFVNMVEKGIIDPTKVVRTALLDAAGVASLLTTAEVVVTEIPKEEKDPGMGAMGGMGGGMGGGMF
HSP60/HSP10, sequence (P61604 whole entry, further chain): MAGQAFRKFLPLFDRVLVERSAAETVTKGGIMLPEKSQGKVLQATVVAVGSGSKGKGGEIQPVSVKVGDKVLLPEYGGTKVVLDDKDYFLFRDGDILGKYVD

For the molecule `O=S(=O)(Nc1ccc(-c2nc3ccccc3o2)cc1)c1cccc(F)c1`, the IC50 in series [1] is 54 µM; at HSP60/HSP10, 71 µM; in series [4] it was 80 µM; in series [6], 62 µM; on E. coli GroEL/ES [7], 92 µM; in [8], over 63 µM. For the same molecule, the IC50 is 91 µM in [10], over 100 µM in [11] and 225 µM at E. coli GroEL/ES [12]. Further, the CC50 at 48 h in [2] and in series [5] was over 100 µM throughout. The molecule also registered an inhibition at 200 µM in series [3] of 80%. Besides, in series [9], the EC50 was determined as 185 µM.

Regarding `O=[N+]([O-])c1cc(S(=O)(=O)Nc2ccc(-c3nc4ccccc4o3)cc2)ccc1Cl`, the IC50 in [1] is 46 µM; at HSP60/HSP10, 17 µM; in [4], 62 µM; in series [6] it was 38 µM; at E. coli GroEL/ES [7] it was 20 µM; in series [8] it was over 63 µM. In addition, the figures for the IC50 (in series [10]; in [11]; at E. coli GroEL/ES [12]) were 35 µM, over 100 µM and 44 µM, respectively. The CC50 at 48 h in [2] was 24 µM; in series [5], 85 µM. Moreover, the inhibition at 200 µM in [3] was determined as 52%. The same molecule registered an EC50 in series [9] of 193 µM.

On to `O=S(=O)(Nc1ccc2oc(-c3ccccc3)nc2c1)c1ccc(Cl)s1`, for which the IC50 in series [1] is 44 µM; on HSP60/HSP10, 70 µM; in series [4] it was 72 µM; in series [6] it was 76 µM; on E. coli GroEL/ES [7] it was over 100 µM; in [8], over 63 µM. Moreover, the figures for the IC50 (in series [10]; in series [11]; at E. coli GroEL/ES [12]) were 54 µM, over 100 µM and 234 µM, respectively. Besides, the CC50 at 48 h is 43 µM in series [2] and over 100 µM in series [5]. Besides, the inhibition at 200 µM in [3] is 71%. This molecule also returned an EC50 in series [9] of over 200 µM.

On to `COc1cccc(S(=O)(=O)Nc2ccc3oc(-c4ccccc4)nc3c2)c1`, for which the IC50 in series [1] was 44 µM; at HSP60/HSP10, over 100 µM; in [4], 87 µM; in series [6], 86 µM; on E. coli GroEL/ES [7] it was over 100 µM; in [8], over 63 µM. Besides, the IC50 in series [10] is over 100 µM; in series [11] it was over 100 µM; on E. coli GroEL/ES [12], 220 µM. The results for the cytotoxic concentration (CC50) at 48 h in [2] and in [5] were 37 µM and 63 µM, respectively. The molecule further displayed an inhibition at 200 µM in [3] of 83%. The molecule also yielded an EC50 in series [9] of 162 µM.

Turning to `Cc1ccccc1S(=O)(=O)Nc1ccc2oc(-c3ccccc3)nc2c1`, the IC50 in [1] is 30 µM; on HSP60/HSP10, over 100 µM; in series [4], 29 µM; in series [6], 41 µM; on E. coli GroEL/ES [7], over 100 µM; in [8] it was over 63 µM. For the same molecule, the values for the IC50 (in series [10]; in series [11]; on E. coli GroEL/ES [12]) were 59 µM, over 100 µM and 127 µM, respectively. The CC50 at 48 h came to 35 µM in series [2] and 57 µM in series [5]. In addition, testing at 200 µM in series [3] gave an inhibition of 61%. This molecule registered an EC50 in series [9] of 197 µM.

For the molecule `C=Cc1ccc(S(=O)(=O)Nc2ccc(-c3nc4ccccc4o3)cc2)cc1`, the IC50 in [1] was 31 µM; at HSP60/HSP10, over 100 µM; in [4] it was 33 µM; in series [6], 47 µM; at E. coli GroEL/ES [7], 91 µM; in series [8], over 63 µM. Besides, the results for the IC50 (in series [10]; in series [11]; on E. coli GroEL/ES [12]) were 52 µM, over 100 µM and 165 µM, respectively. Further, the CC50 at 48 h in series [2] was 82 µM; in [5], over 100 µM. The molecule further showed an inhibition at 200 µM in [3] of 73%. In series [9], this molecule gave a half-maximal effective concentration (EC50) of over 200 µM.

Consider `C=Cc1ccc(S(=O)(=O)Nc2ccc3oc(-c4ccccc4)nc3c2)cc1`, for which the IC50 was 35 µM in series [1]; over 100 µM on HSP60/HSP10; 46 µM in series [4]; 45 µM in series [6]; over 100 µM on E. coli GroEL/ES [7]; over 63 µM in [8]. The half-maximal inhibitory concentration (IC50) was 51 µM in [10], over 100 µM in [11] and 175 µM at E. coli GroEL/ES [12]. Further, the CC50 at 48 h in [2] is 50 µM; in series [5], 53 µM. In series [3], this molecule showed an inhibition at 200 µM of 86%. The same molecule had an EC50 in series [9] of 151 µM.

The IC50 is the point on the concentration scale where inhibition reaches its midpoint. As usually defined, the CC50 is the concentration at which the toxic effect on the cells reaches its halfway point. As usually defined, the inhibition is the change of the read-out against control, counted positive when it falls. In general, EC50 refers to the concentration that produces a half-maximal response.
